Experimental data published in ChEMBL document CHEMBL1128679, “Molecular similarity from atomic electrostatic multipole comparisons. Application to anti-HIV drugs” (J Med Chem, 1995).

Key:
[1] = Similarity index (SI) value of the compound.; format: functional
Summary of the method: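 Computed by comparing atomic electrostatic multipoles at the atomic centres of the molecule pair. Molecule B is rotated and translated against the other by quasi-Newton minimization, using numerical first and second derivatives, with the Hessian updated after every move of B. R is replaced by R + 10^-4 to avoid division by zero. The procedure is repeated to obtain E_B.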

AIK-T4 = assay: Ability to prevent HIV-1 induced T4 cell killing and HIV-1 replication.; format: functional, cell-based; details: Homo sapiens

| SMILES | SI [1] | EC50 (AIK-T4) |
| --- | --- | --- |
| COc1cc(-c2ccc(/N=N/c3ccc4c(S(=O)(=O)O)cc(S(=O)(=O)O)c(N)c4c3O)c(OC)c2)ccc1/N=N/c1ccc2c(S(=O)(=O)O)cc(S(=O)(=O)O)c(N)c2c1O [CHICAGO SKY BLUE SODIUM] | 0.4 | 4.8 µM |
| O=S(=O)(O)c1cc(/N=N/c2ccc3cccnc3c2O)ccc1/C=C/c1ccc(/N=N/c2ccc3cccnc3c2O)cc1S(=O)(=O)O | 0.45 | 6.4 µM |
| Nc1cc(N)c(/N=N/c2ccc(/C=C/c3ccc(/N=N/c4c(N)cc(N)cc4C(=O)O)cc3S(=O)(=O)O)c(S(=O)(=O)O)c2)c(C(=O)O)c1 | 0.69 | 31 µM |
| Nc1c(S(=O)(=O)O)cc2cc(S(=O)(=O)O)ccc2c1/N=N/c1ccc(/C=C/c2ccc(/N=N/c3c(N)c(S(=O)(=O)O)cc4cc(S(=O)(=O)O)ccc34)cc2S(=O)(=O)O)c(S(=O)(=O)O)c1 | 0.31 | 2.9 µM |
| COc1cc(-c2ccc(/N=N/c3ccc4c(S(=O)(=O)O)ccc(S(=O)(=O)O)c4c3N)c(OC)c2)ccc1/N=N/c1ccc2c(S(=O)(=O)O)ccc(S(=O)(=O)O)c2c1N | 0.5 | 13.8 µM |
| O=C(O)c1cc(O)cc(O)c1/N=N/c1ccc(/C=C/c2ccc(/N=N/c3c(O)cc(O)cc3C(=O)O)cc2S(=O)(=O)O)c(S(=O)(=O)O)c1 | 0.16 | 1.4 µM |
| O=S(=O)(O)c1cc(/N=N/c2cc(S(=O)(=O)O)c3cccnc3c2O)ccc1/C=C/c1ccc(/N=N/c2cc(S(=O)(=O)O)c3cccnc3c2O)cc1S(=O)(=O)O | 0 | 1.3 µM |
